Only some compounds are listed: those with a hit (about 2% of all), similar ones and a draw of the others.
MC4R antagonist: MC4R antagonists of cAMP signaling, primary screen, cell-based, TR-FRET, antagonist arm of biased-ligand search. Melanocortin receptor 4 (Homo sapiens), P32245. MC4R-expressing cells, MTII-stimulated cAMP, LANCE TR-FRET. inhibition, % at 6.5 µM. actives 0.48% (n = 360,000). AID 540295, 2011;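 active = inhibition above its plate's cutoff, the mean of tested wells on that plate plus 3 SD, cut at about 29% in these data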;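 also: 0% = Melanotan II alone and 100% = Melanotan II plus saturating MCL0020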
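Material: U2OS-MC4R stable cell line | Reagent: Melanotan II challenge after compound preincubation | Doses: One concentration, 6.5 µM nominal | Incubation: 30-min compound preincubation, 1-h Melanotan II challenge, 1-h detection, room temperature | Signal: TR-FRET cAMP assay | Replicates: One well per compound, no replicates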
A1 inh: caspase 3/7 activation in MEF A1-2A-BIM cells, primary screen, A1 inhibitor project, cell-based, luminescence, HTS | caspase activation, % (concentration not given with the values) | Caspase-Glo 3/7 luminescence, 3 h; percent of clofoctol response, vehicle zero | actives 0.066% (n = 330,000);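 active = over half of replicate activation scores above 10%, or exactly half above 10 with the replicate mean above 10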
CHOP UPR activ: activators of apoptotic CHOP UPR arm, primary screen, cell-based, CHO-CHOP luciferase reporter, luminescence, uHTS; actives 0.34% (n = 330,000); UPR activation; percent of tunicamycin response over DMSO baseline; activation, % at 10 µM;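 active = at 10 µM dose, activation of 40% or more, normalized to positive control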;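 also: 100% = tunicamycin at 10 µg/mL and 0% = DMSO alone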
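Assay system: CHO-CHOP cells, stable luciferase reporter of PERK-eIF2a-CHOP signalling / Buffer or medium: F12 plus 10% serum / Compound dosing: one dose, 10 µM in 0.5% DMSO / Times: 6 h compound treatment, 37 °C / Technique: luciferase luminescence / Read-out: % reporter activation, DMSO baseline versus tunicamycin full activation / Benchmarks: tunicamycin and DMSO controls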
XBP1 UPR activ: activators of adaptive XBP1 UPR arm, primary screen, cell-based, CHO-XBP1 luciferase reporter, luminescence, uHTS | IRE1-XBP1 UPR activation; percent of tunicamycin response, DMSO as zero | activation, % at 20 µM | actives 0.33% (n = 330,000) | AID 463104, 2010;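 active = versus positive control, 20 µM dose yields 30% or more activation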;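 also: 100% = tunicamycin at 10 µg/mL and 0% = DMSO only wells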
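incubation = overnight seeding at 37 °C, 6 h compound treatment at 37 °C | assay system = CHO-XBP1 cells stably carrying IRE1-XBP1-driven luciferase reporter | input = 1000 cells per well | detection = luciferase luminescence | dosing = single point, 20 µM final compound, 1% DMSO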
MC4R barr agon: MC4R agonists recruiting beta-arrestin, primary screen, cell-based, luminescence, agonist arm of biased-ligand search; U2OS MC4R beta-arrestin complementation; percent of melanotan II response, DMSO zero; activation, % at 8.9 µM; actives 0.98% (n = 360,000); AID 540308, 2011;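 active = activation above a per-plate cutoff, the mean activation of sample wells on that plate plus 3 SD, cut at about 8% in these data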
MC4R barr conf: MC4R beta-arrestin agonists, retest, confirmation, cell-based, luminescence, U2OS. shares compounds with MC4R barr agon. U2OS MC4R beta-arrestin recruitment; scaled DMSO 0%, Melanotan II 100%. activation, % at 8.9 µM. actives 31% (n = 2,400). AID 602192, 2012;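 active = mean activation across replicates above the hit cutoff set in the earlier primary screen, cut at about 8% in these data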
MOR DOR agonist: agonists of MOR-DOR heterodimerization, counter-screen for MC4R biased agonist project, cell-based, luminescence | shares compounds with MC4R barr agon | U2OS PathHunter beta-arrestin, beta-gal luminescence; percent of deltorphin B response, DMSO zero | activation, % at 9.2 µM | actives 5.8% (n = 2,400) | AID 602194, 2012;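 active = mean activation across replicates exceeds the hit threshold derived in the earlier primary screen, cut at about 18% in these data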;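 also: 100% = deltorphin B at 0.9 µM final and 0% = DMSO alone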
The depositor's hits bear a star.

`Cc1ccc(C)c(C(=O)COC(=O)c2n[nH]c3ccccc23)c1` gave MC4R antagonist -14, A1 inh 0, CHOP UPR activ 5, XBP1 UPR activ -1, MC4R barr agon 16*, MC4R barr conf 16* and MOR DOR agonist 8.
`CCc1nc(NCC2CC2)c2nnn(Cc3ccccc3)c2n1` gave MC4R antagonist -1, MC4R barr agon 12*, MC4R barr conf 4 and MOR DOR agonist 10.
CC[C@@H](C)[C@H](CN[C@H](CNC)C(C)C)NC[C@@H](C)c1ccc(CC(C)C)cc1 was read as MC4R antagonist -1, A1 inh 0, CHOP UPR activ 13, XBP1 UPR activ 25, MC4R barr agon 45*, MC4R barr conf 16* and MOR DOR agonist 8.
O=C(CCC(=O)N1CCN(c2ccccc2F)CC1)N1CCN(c2ccc(F)cc2)CC1 was read as MC4R antagonist 16, A1 inh 0, CHOP UPR activ 2, XBP1 UPR activ -4 and MC4R barr agon 1.
`CCCCNS(=O)(=O)c1cccc(NC(=O)[C@@H]2O[C@H](CO)[C@H](O)[C@H](O)[C@H]2O)c1` gave MC4R antagonist 5 and MC4R barr agon -3.
Screening Nc1ccc2cc3[nH]c4cc(N)ccc4c3nc2c1 returned MC4R antagonist -10 and MC4R barr agon -2.
O=C(Cc1csc(-c2ccccc2)n1)Nc1ccc(C(F)(F)F)cc1 was read as MC4R antagonist 4, A1 inh 0, CHOP UPR activ 0, XBP1 UPR activ -1, MC4R barr agon 14*, MC4R barr conf 4 and MOR DOR agonist 11.
Screening CCCc1ccc(Oc2coc3cc(OCC(=O)Nc4ccccc4C)ccc3c2=O)cc1 returned MC4R antagonist 7, A1 inh 0, CHOP UPR activ 0, XBP1 UPR activ 0, MC4R barr agon 22*, MC4R barr conf 15* and MOR DOR agonist 7.
CC12CC(O)C3C(CCC4=CC(=O)CCC43C)C1CCC2=CCO (centres undefined) was read as MC4R antagonist 5 and MC4R barr agon -1.
`Cc1cc(C)cc(NC(=O)CCc2nc3sc4c(c3c(=O)[nH]2)CCCC4)c1` gave MC4R antagonist 10, A1 inh -1, CHOP UPR activ 0, XBP1 UPR activ -3, MC4R barr agon 13*, MC4R barr conf 5 and MOR DOR agonist 3.
For COc1ccc(NC(=O)c2cc(C3CCCCN3C(=O)CCCc3ccccc3)on2)c(C)c1 (centres undefined) the results were MC4R antagonist 4 and MC4R barr agon -2.
`Cc1ccc2nsnc2c1NC(=O)Cc1ccc(Cl)cc1` gave MC4R antagonist 8, A1 inh 0, CHOP UPR activ 3, XBP1 UPR activ -1 and MC4R barr agon -2.
`CCCc1ccc(C(O)c2ncc(-c3ccccc3F)[nH]2)cc1` (centres undefined) gave MC4R antagonist 9 and MC4R barr agon 4.
Screening CC1CN(C(=S)Nc2ccccc2)C(C)CN1C=O (centres undefined) returned MC4R antagonist 5 and MC4R barr agon -2.
For Cc1cc(/C=N/n2cnnc2)c(C)n1-c1ccc(OCc2ccc(Cl)cc2Cl)cc1 the results were MC4R antagonist -17, A1 inh 0, CHOP UPR activ -3, XBP1 UPR activ -6, MC4R barr agon 14*, MC4R barr conf 5 and MOR DOR agonist 5.
CCN1C(=O)[C@H]2[C@@H](c3ccc(OC)cc3)N[C@]3(CCCN(CC4CCCCC4)C3=O)[C@H]2C1=O was read as MC4R antagonist -1 and MC4R barr agon -1.
Cc1nc2ccc(NC(=O)c3ccc([N+](=O)[O-])cc3)cc2s1 was read as MC4R antagonist 7, A1 inh -1, CHOP UPR activ 3, XBP1 UPR activ 0 and MC4R barr agon 0.
Screening CS(=O)(=O)N(Cc1ccc(Cl)cc1)c1ccc(C(=O)NCCC2=CCCCC2)cc1 returned MC4R antagonist 7, A1 inh 2, CHOP UPR activ -2, XBP1 UPR activ 3, MC4R barr agon 13*, MC4R barr conf 0 and MOR DOR agonist 9.
`Cc1ccc(OCC(=O)Nc2sc3c(c2C#N)CCC3)cc1C` gave MC4R antagonist 3, A1 inh 1, CHOP UPR activ 1, XBP1 UPR activ 1, MC4R barr agon 14*, MC4R barr conf 2 and MOR DOR agonist 5.
Screening Cc1cccc(NC(=O)CNC(=O)c2sc3ccccc3c2Cl)n1 returned MC4R antagonist 4, A1 inh 0, CHOP UPR activ 3, XBP1 UPR activ 3, MC4R barr agon 11*, MC4R barr conf -1 and MOR DOR agonist 13.
`CC(C)[C@@H]1CC[C@@H](C)C[C@H]1O` gave MC4R antagonist 13 and MC4R barr agon -1.
CC(=O)Nc1nc(C)c(-c2csc(Nc3cccc([N+](=O)[O-])c3)n2)s1 was read as MC4R antagonist -14, A1 inh 0, CHOP UPR activ 4, XBP1 UPR activ 3 and MC4R barr agon 0.
`Cc1ccc2cc(/C=N/NC(=O)[C@H]3C[C@@H]3c3ccccc3)c(Cl)nc2c1` gave MC4R antagonist 7, A1 inh 1, CHOP UPR activ 0, XBP1 UPR activ 3, MC4R barr agon 24*, MC4R barr conf 3 and MOR DOR agonist 4.
COc1ccc(CNC(=S)Nc2ccc3nc(N4CCOCC4)cc(C)c3c2)cc1 was read as MC4R antagonist 14, A1 inh -1, CHOP UPR activ 2, XBP1 UPR activ -2, MC4R barr agon 41*, MC4R barr conf 11* and MOR DOR agonist 8.
CCc1nc2ccc(C(=O)NCCCn3ccnc3)cn2c1N(CC)C(=O)NCCc1ccccc1 was read as MC4R antagonist 14 and MC4R barr agon 0.
Screening O=C(Nc1ccc2c(c1)Cc1ccccc1-2)c1cc2ccccc2o1 returned MC4R antagonist 4, A1 inh 0, CHOP UPR activ 1, XBP1 UPR activ 0, MC4R barr agon 13*, MC4R barr conf -1 and MOR DOR agonist 3.

Screening results from PubChem BioAssay.
